The text below walks through data of ChEMBL document CHEMBL4376814, “Novel cyclin-dependent kinase 9 (CDK9) inhibitor with suppression of cancer stemness activity against non-small-cell lung cancer” (Eur J Med Chem, 2019).

SMILES strings stand for the structures.

The target in experiment [1] is T1, CDK9/cyclin T1 (Homo sapiens) (UniProt O60563+P50750). Description: Inhibition of recombinant full-length human CDK9/cyclinT1 at 500 nM using KTFCGTPEYLAPEVRREPRILSEEEQEMFRDFDYIADWC peptide as substrate measured after 40 mins in presence of [gamma33P]ATP by scintillation counting method relative to control. The experiment is classed as protein-complex assay. The method in brief: (§1)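 Percent inhibition of kinase activity at a single compound concentration, measured by the outsourced Eurofins KinaseProfiler panel. Values are the mean of two independent experiments.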

For experiment [2], the target named is T2, CDK4/Cyclin D3 (Homo sapiens) (UniProt P11802+P30281). Kind of experiment: Inhibition of recombinant full-length human CDK4/cyclinD3 at 1 uM using Rb fragment as substrate measured after 40 mins in presence of [gamma33P]ATP by scintillation counting method relative to control. In kind it is protein-complex assay. The method, boiled down: as §1
Experiment [3] deals with T1, CDK9/cyclin T1 (Homo sapiens). Description: Inhibition of recombinant full-length human CDK9/cyclinT1 at 1 uM using KTFCGTPEYLAPEVRREPRILSEEEQEMFRDFDYIADWC peptide as substrate measured after 40 mins in presence of [gamma33P]ATP by scintillation counting method relative to control. In kind it is protein-complex assay. The method, boiled down:
as §1

Experiment [4] has as its system NCI-H1299. Description: Antiproliferative activity against human H1299 cells assessed as inhibition of cell viability at 1 uM after 72 hrs by CCK-8 assay relative to control. In kind it is functional. The settings on record: NCI-H1299, 72 h. The method in brief: (§2)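 Single-concentration viability screen using CCK-8. Cells were seeded at 3000/well and treated for 72 h. A450 read after 1-4 h with reagent. Percent inhibition calculated against untreated control and blank wells as (Ac−As)/(Ac−Ab)×100%.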
(In general: Tetrazolium assays rely on reduction of a dye to a coloured formazan, in cell work by metabolically active cells.)

The subject of experiment [5] is A549. Kind of experiment: Antiproliferative activity against human A549 cells assessed as inhibition of cell viability at 10 uM after 72 hrs by CCK-8 assay relative to control. In kind it is functional. The settings on record: A549, 72 h. The method, boiled down: as §2
The test system of experiment [6] is NCI-H1299. Description: Antiproliferative activity against human H1299 cells assessed as inhibition of cell viability at 10 uM after 72 hrs by CCK-8 assay relative to control. The experiment is classed as functional. The settings on record: NCI-H1299, 72 h. The method in brief:
as §2

Experiment [7] addresses CDK9/cyclin T1 (Homo sapiens, UniProt P50750). Description: Inhibition of recombinant full-length human CDK9/cyclinT1 using KTFCGTPEYLAPEVRREPRILSEEEQEMFRDFDYIADWC peptide as substrate measured after 40 mins in presence of [gamma33P]ATP by scintillation counting method. The experiment is classed as protein-complex assay. The method, boiled down:
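IC50 against CDK9/cyclin T1, determined by the outsourced Eurofins KinaseProfiler service. Values are the mean of two independent experiments.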

For experiment [8], the system named is A549. Kind of experiment: Antiproliferative activity against human A549 cells assessed as inhibition of cell viability at 1 uM after 72 hrs by CCK-8 assay relative to control. In kind it is functional. The settings on record: A549, 72 h. The method in brief:
as §2

Experiment [9] deals with T3, CDK6/cyclin D3 (Homo sapiens) (UniProt P30281+Q00534). Description: Inhibition of recombinant full-length human CDK6/cyclinD3 at 500 nM using histone H1 as substrate measured after 40 mins in presence of [gamma33P]ATP by scintillation counting method relative to control. The experiment is classed as protein-complex assay. The method, boiled down:
as §1

Experiment [10] has as its target T3, CDK6/cyclin D3 (Homo sapiens). Kind of experiment: Inhibition of recombinant full-length human CDK6/cyclinD3 at 1 uM using histone H1 as substrate measured after 40 mins in presence of [gamma33P]ATP by scintillation counting method relative to control. The experiment is classed as protein-complex assay. The method in brief:
as §1

Experiment [11] addresses T2, CDK4/Cyclin D3 (Homo sapiens). Description: Inhibition of recombinant full-length human CDK4/cyclinD3 at 500 nM using Rb fragment as substrate measured after 40 mins in presence of [gamma33P]ATP by scintillation counting method relative to control. The experiment is classed as protein-complex assay. The method in brief: as §1
Experiment [12] concerns the target T1, CDK9/cyclin T1 (Homo sapiens). Description: Potency index, ratio of ribociclib IC50 to compound IC50 for inhibition of recombinant full-length human CDK9/cyclinT1. The experiment is classed as protein-complex assay.

CDK9/cyclin T1, sequence (O60563 whole entry): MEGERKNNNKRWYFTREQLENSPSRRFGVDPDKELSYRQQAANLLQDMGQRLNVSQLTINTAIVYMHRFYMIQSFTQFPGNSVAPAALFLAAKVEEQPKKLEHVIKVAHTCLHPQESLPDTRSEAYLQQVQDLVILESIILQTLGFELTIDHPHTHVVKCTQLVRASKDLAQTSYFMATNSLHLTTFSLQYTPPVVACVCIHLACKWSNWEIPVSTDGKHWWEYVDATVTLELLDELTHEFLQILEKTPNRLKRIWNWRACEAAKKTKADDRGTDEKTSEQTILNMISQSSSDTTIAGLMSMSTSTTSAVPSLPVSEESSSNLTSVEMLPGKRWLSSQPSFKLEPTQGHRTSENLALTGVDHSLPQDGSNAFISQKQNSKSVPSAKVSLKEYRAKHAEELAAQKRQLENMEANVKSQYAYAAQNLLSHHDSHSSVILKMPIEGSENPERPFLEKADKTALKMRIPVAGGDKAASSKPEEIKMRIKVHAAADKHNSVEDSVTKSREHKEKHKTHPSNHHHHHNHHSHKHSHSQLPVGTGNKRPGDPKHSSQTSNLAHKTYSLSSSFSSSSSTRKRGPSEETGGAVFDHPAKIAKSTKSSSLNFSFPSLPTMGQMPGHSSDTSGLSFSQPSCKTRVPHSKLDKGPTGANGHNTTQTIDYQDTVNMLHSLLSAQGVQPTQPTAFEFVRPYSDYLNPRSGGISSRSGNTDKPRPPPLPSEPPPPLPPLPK
CDK9/cyclin T1, sequence (P50750 whole entry): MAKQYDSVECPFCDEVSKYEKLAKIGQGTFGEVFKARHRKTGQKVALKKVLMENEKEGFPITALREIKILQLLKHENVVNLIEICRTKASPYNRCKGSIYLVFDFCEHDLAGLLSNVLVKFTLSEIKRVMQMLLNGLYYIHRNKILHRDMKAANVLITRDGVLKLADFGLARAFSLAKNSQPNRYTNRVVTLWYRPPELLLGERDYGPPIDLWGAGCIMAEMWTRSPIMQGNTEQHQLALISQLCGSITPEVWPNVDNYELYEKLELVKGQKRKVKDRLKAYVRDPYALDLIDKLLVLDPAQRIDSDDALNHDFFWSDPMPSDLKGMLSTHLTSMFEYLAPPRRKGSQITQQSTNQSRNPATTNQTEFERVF

What is called inhibition is the relative decrease from the control value, in per cent. For orientation: IC50 means the concentration that inhibits the measured activity by half. Regarding `CN(C)C(=O)c1cc2cnc(Nc3ccc(C(=O)NCCCCN=C=S)cc3F)nc2n1C1CCCC1`, the inhibition was determined as 97% in experiment [1]; 89% in experiment [2]; 96% in experiment [3]; 38% in [9]; 86% in [10]; 76% in [11]. The inhibition at 1 µM in experiment [4] was 28.7%; in experiment [8], -7%. In addition, the inhibition at 10 µM in experiment [5] is 24.4%; in [6] it was 78.9%. Further, the IC50 in [7] came to 6 nM.
As to `CN(C)C(=O)c1cc2cnc(Nc3ccc(S(=O)(=O)NCCCCCCN=C=S)cc3)nc2n1C1CCCC1`, the inhibition in [1] is 98%; in experiment [2], 89%; in [3], 96%; in experiment [9], 41%; in [10], 81%; in [11], 78%. The inhibition at 1 µM in [4] came to 42.4%; in experiment [8] it was 49.5%. Also, the inhibition at 10 µM worked out at 101% in [5] and 70.6% in experiment [6]. The IC50 in [7] was 9 nM. Besides, the Ratio IC50 in [12] was above 20.
Regarding `CN(C)C(=O)c1cc2cnc(Nc3ccc(C(=O)NCCCCCN=C=S)cc3F)nc2n1C1CCCC1`, the inhibition in experiment [1] amounted to 96%; in [2], 86%; in [3], 96%; in experiment [9], 30%; in experiment [10] it was 81%; in [11], 72%. Further, the inhibition at 1 µM in experiment [4] is 36.1%; in experiment [8] it was -1.6%. Moreover, the inhibition at 10 µM in experiment [5] was 15.6%; in [6], 86.7%. Besides, the IC50 in [7] was 11 nM.
For the molecule `CN(C)C(=O)c1cc2cnc(Nc3ccc(C(=O)NCCCCN=C=S)cc3O)nc2n1C1CCCC1`, the inhibition in [1] was determined as 89%; in experiment [2] it was 55%; in experiment [3], 91%; in experiment [10], 61%. Moreover, the figures for the inhibition at 1 µM in experiment [4] and in experiment [8] were 10.7% and 30.3%, respectively. The results for the inhibition at 10 µM in experiment [5] and in experiment [6] were 41.7% and 51.8%, respectively. Further, in experiment [7], the IC50 stood at 42 nM.
`CN(C)C(=O)c1cc2cnc(Nc3ccc(C(=O)NCCCCCN=C=S)cc3O)nc2n1C1CCCC1`: the inhibition in experiment [1] was 91%; in [2], 59%; in experiment [3], 92%; in [10], 60%. In addition, the results for the inhibition at 1 µM in experiment [4] and in [8] were 22.6% and 23.1%, respectively. The values for the inhibition at 10 µM in experiment [5] and in experiment [6] were 30.7% and 80.7%, respectively. Also, the IC50 in experiment [7] was 33 nM.
`CN(C)C(=O)c1cc2cnc(Nc3ccc(C(=O)NCCCN=C=S)cc3O)nc2n1C1CCCC1`: the inhibition came out at 90% in experiment [1]; 46% in [2]; 94% in experiment [3]; 21% in [9]; 68% in [10]. For the same molecule, the inhibition at 1 µM came out at 10.3% in experiment [4] and 55.9% in experiment [8]. The inhibition at 10 µM in experiment [5] worked out at 73%; in experiment [6], 24.2%. Further, in experiment [7], the IC50 was 68 nM.
`CN(C)C(=O)c1cc2cnc(Nc3cccc(NC(=O)CCCCCCCN=C=S)c3)nc2n1C1CCCC1`: the inhibition in [1] was 98%; in experiment [2], 80%; in [3], 96%; in [9], 23%; in [10] it was 74%; in [11], 59%. Besides, the inhibition at 1 µM was 50.6% in experiment [4] and 44.6% in [8]. Also, the inhibition at 10 µM in experiment [5] was 96.7%; in [6], 86.9%. Moreover, the IC50 in [7] stood at 15 nM.
Regarding `CN(C)C(=O)c1cc2cnc(Nc3ccc(NC(=O)CCCCCCCN=C=S)cc3F)nc2n1C1CCCC1`, the inhibition in experiment [1] was determined as 96%; in experiment [2] it was 72%; in experiment [3] it was 95%; in experiment [10], 49%; in experiment [11], 62%. In addition, the inhibition at 1 µM in experiment [4] was determined as 7.5%; in [8], 8.65%. Further, the figures for the inhibition at 10 µM in experiment [5] and in [6] were 94.1% and 14%, respectively. In addition, the half-maximal inhibitory concentration (IC50) in [7] was 25 nM.
With `CN(C)C(=O)c1cc2cnc(Nc3ccc(S(=O)(=O)NCCCCCN=C=S)cc3)nc2n1C1CCCC1`, the inhibition in experiment [1] was found to be 95%; in experiment [2], 91%; in [3], 98%; in [9], 51%; in experiment [10], 89%; in experiment [11], 85%. Also, the values for the inhibition at 1 µM in experiment [4] and in experiment [8] were 52.1% and 56.6%, respectively. Further, the inhibition at 10 µM in experiment [5] was determined as 102%; in experiment [6], 83.4%.
Take `CN(C)C(=O)c1cc2cnc(Nc3ccc(C(=O)NCCCCCCN=C=S)cc3F)nc2n1C1CCCC1`: the inhibition was found to be 95% in experiment [1]; 89% in experiment [2]; 94% in experiment [3]; 34% in experiment [9]; 78% in experiment [10]; 68% in experiment [11]. Also, the values for the inhibition at 1 µM in experiment [4] and in [8] were 29.1% and -11.8%, respectively. The inhibition at 10 µM was 22.9% in experiment [5] and 77.6% in [6]. Moreover, the half-inhibitory concentration (IC50) in experiment [7] came out at 34 nM.
As to `CN(C)C(=O)c1cc2cnc(Nc3ccc(NC(=O)CCCN=C=S)cc3)nc2n1C1CCCC1`, the inhibition in experiment [1] was found to be 99%; in [2], 98%; in [3] it was 98%; in experiment [9] it was 70%; in [10], 93%; in [11] it was 99%. In addition, the inhibition at 1 µM in [4] is 39.7%; in experiment [8] it was 56.1%. The inhibition at 10 µM was 102% in experiment [5] and 78.8% in experiment [6].
Take `CN(C)C(=O)c1cc2cnc(Nc3ccc(C(=O)NCCCN=C=S)cc3)nc2n1C1CCCC1`: the inhibition in experiment [1] is 100%; in experiment [2], 99%; in experiment [3] it was 98%; in [9], 69%; in experiment [10] it was 94%; in experiment [11] it was 98%. In addition, the values for the inhibition at 1 µM in experiment [4] and in [8] were 65.1% and 32.9%, respectively. The inhibition at 10 µM in experiment [5] was 102%; in [6] it was 91.2%.
In the case of `CN(C)C(=O)c1cc2cnc(Nc3ccc(C(=O)NCCCN=C=S)cc3F)nc2n1C1CCCC1`, the inhibition in experiment [1] came to 98%; in [2], 86%; in [3] it was 97%; in experiment [9], 41%; in [10], 82%; in experiment [11], 75%. In addition, the figures for the inhibition at 1 µM in [4] and in experiment [8] were 9.27% and 16.7%, respectively. In addition, the inhibition at 10 µM in experiment [5] came out at 60.2%; in [6] it was 78.5%. Further, in [7], the IC50 stood at 10 nM.
For `CN(C)C(=O)c1cc2cnc(Nc3ccc(CNC(=O)CCCCCCCN=C=S)cc3)nc2n1C1CCCC1`, the inhibition in experiment [1] was 90%; in experiment [2], 93%; in experiment [3] it was 95%; in experiment [9], 63%; in [10], 81%; in experiment [11], 89%. Further, the inhibition at 1 µM in experiment [4] came to 53.8%; in experiment [8], 17.8%. Further, the inhibition at 10 µM was determined as 98.9% in experiment [5] and 91.7% in experiment [6].
Consider `CN(C)C(=O)c1cc2cnc(Nc3ccc(C(=O)NCCCCCCCN=C=S)cc3F)nc2n1C1CCCC1`, for which the inhibition stood at 90% in [1]; 67% in [2]; 92% in [3]; 52% in experiment [10]; 60% in experiment [11]. In addition, the inhibition at 1 µM in experiment [4] is -9.23%; in experiment [8], 0.05%. Besides, the inhibition at 10 µM came to 12.7% in [5] and 35.8% in experiment [6]. Also, the IC50 in experiment [7] was determined as 50 nM.
